Measurements published in PMC4010123 (Neuron, 2014).
Entries after “also recorded” stand apart in the source; their conditions may differ.

Columns and labels:
[1] = test system: Ser1116 of NR2B phosphorylated by Cdk5; assay: P-S1116 NR2B in acute hippocampal slices; assay type: cell-based, mouse
total NR2B = assay: Total NR2B levels in hippocampal slices; assay type: cell-based, mouse; conditions: acute hippocampal slices, NMDA 50 or 100 μM, 15 min
Outline: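 Acute mouse hippocampal slices were exposed to NMDA (50 or 100 μM, 15 min) in Mg2+-free Krebs buffer. Lysates were prepared with protease and phosphatase inhibitors and immunoblotted for total NR2B.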

[2] = test system: hippocampal CA3-CA1 pathway (fEPSP); assay: Extracellular field recordings, CA3-CA1 fEPSP slope in hippocampal slices; assay type: cell-based, mouse; conditions: for fEPSP slope, effect of NR2B siP in presence of Ro 25–6981: Ro 25–6981 3 μM, added 10 min before Pen siP (2 μM, 30 min)
Outline: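 Hippocampal slices were used; wild-type slices came from 3-month-old C57BL/6 mice. CA1 fEPSPs were evoked by bipolar Schaffer collateral stimulation (0.1 ms pulses at 0.033 Hz) at the intensity giving 50% of maximal slope. After a stable baseline, Pen-tagged test or control peptide was perfused for 30 min. Where used, Ro 25–6981 (3 μM) perfusion began 10 min before peptide. Read-out: percent change from baseline fEPSP slope.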

NR2B [3] = conditions: infusion into dorsal hippocampus; ref Zhang et al., 2008; cited from earlier work
[4] = test system: NMDAR / NR2B component of NMDAR-EPSC; assay: Whole-cell voltage-clamp NMDAR-EPSC, CA1 pyramidal neurons in hippocampal slices; assay type: cell-based, mouse
Outline: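 Acute mouse hippocampal slices were pretreated with vehicle or Cdk5 inhibitor. Whole-cell voltage-clamp recordings of synaptically evoked NMDAR-EPSCs were made from CA1 pyramidal neurons, first without and then with the NR2B blocker ifenprodil. The ifenprodil-sensitive part was taken as the NR2B component; decay kinetics were also measured.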

[5] = test system: Ser1116 of NR2B phosphorylated by Cdk5; assay: P-S1116 NR2B in acute striatal slices; assay type: cell-based; conditions: acute mouse striatal slices, NR2B siP (Figure S3C and D)
Outline: (§1)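 Acute mouse striatal slices were treated in Mg2+-free Krebs buffer with polyarginine (R7)-tagged test peptide (0–100 μM, 0–180 min). Lysates were prepared with protease and phosphatase inhibitors and immunoblotted. For NR2B, P-S1116 was expressed as the P-S1116/total NR2B ratio; for DARPP-32, phospho-Thr75 was probed with total DARPP-32.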

rats = assay: Nociception, pain threshold and motor reflexes; assay type: in vivo, rat; conditions: chronic infusion (Figure S4B and C)
Outline: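 Rats received continuous bilateral infusion of the test peptide or a scrambled control into dorsal hippocampus by mini-osmotic pump, starting 24 h before fear conditioning. Nociception was scored as the foot-shock threshold that elicits flinching, jumping and vocalizing in the conditioning box; a tail flick test was also used. Scoring was blind. Data are mean ± SEM.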

[6] = test system: Cdk5-NR2B protein-protein interaction; assay: Co-immunoprecipitation of Cdk5 and NR2B from hippocampal slices; assay type: cell-based, mouse; conditions: 4 pooled slices per sample
Outline: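 Acute mouse hippocampal slices were treated in Mg2+-free Krebs buffer with test peptide, scrambled peptide or Cdk5 inhibitor. Four slices were pooled per sample for NR2B–Cdk5 co-immunoprecipitation and immunoblotting, with Cdk5 input shown.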

[7] = test system: Cdk5 (substrate inhibitor-1); assay: In vitro phosphorylation of inhibitor-1 by Cdk5; assay type: biochemical; conditions: Figure S3A
mice = assay: Fear conditioning in mice, acute infusion into dorsal hippocampus; assay type: in vivo, mouse
GFP-NR2B = assay: Cell surface GFP-NR2B in dendrites of cultured hippocampal neurons; assay type: cell-based, rat; conditions: NR2B siP 2 μM, 30 min, vs control peptide (S1116A); n = 49–64 cells
Sprague-Dawley rats = assay: Fear conditioning in rats, chronic infusion into dorsal hippocampus; assay type: in vivo, rat; conditions: for conditioned fear response at 96 h: extinction trial, both groups (siP and scrambled) (Figure S4E)
Outline: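 Two-month-old Sprague-Dawley rats received continuous bilateral dorsal hippocampal infusion by mini-osmotic pump, starting 24 h before training. Training: 2 min exploration, then a 30 s tone (90 dB, 10 kHz) co-terminating with a foot shock (2 s, 0.7 mA); 2 min more in the box. Context tests: 5 min at 24, 48, 72 and 96 h. Tone recall at 27 h in a novel vanilla context (3 min, then 3 min tone). Freezing was time-sampled every 5 s, blind. After extinction and pump expiry, rats were retrained (0.7 mA) and context-tested 24 h later.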

[8] = test system: Cdk5 (substrate recombinant NR2B, Ser1116); assay: In vitro phosphorylation of Ser1116 NR2B by Cdk5; assay type: biochemical; conditions: immunoblot
Ser1116 of NR2B [9] = assay: P-S1116 in siP-infused hippocampal area CA1; assay type: in vivo; conditions: rat CA1, NR2B siP vs scramble control; n = 4
Outline: (§2)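 Sprague-Dawley rats received continuous bilateral dorsal hippocampal infusion of test or scrambled peptide by osmotic pump. Epifluorescent CA1 tissue punches were immunoblotted, with protease and phosphatase inhibitors present. P-S1116 was expressed as the P-S1116/total NR2B ratio. Cell surface NR2B was measured from 4 pooled punches per condition.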

NMDAR/AMPAR EPSC = assay: NMDA/AMPA EPSC ratio in cortical slices; assay type: cell-based; conditions: cortical slices (pyramidal neurons), NR2B siP vs scrambled control; n = 12–16
NR2B or Cdk5 = assay: NR2B and Cdk5 expression levels in hippocampal slices; assay type: cell-based, mouse; conditions: NR2B siP
Outline: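 Mouse hippocampal slices treated in Mg2+-free Krebs buffer with the test peptide (0–100 μM, 0–180 min) or a scrambled control peptide. NR2B–Cdk5 association was assessed by co-immunoprecipitation using 4 pooled slices per sample. NR2B and Cdk5 levels were immunoblotted, with loading shown.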

NR2B [10] = assay: Cell surface biotinylation of NR2B in hippocampal slices; assay type: cell-based, mouse; conditions: n = 4
[11] = test system: Thr75 DARPP-32 (Cdk5 substrate); assay: phospho-Thr75 DARPP-32 in acute brain slices; assay type: cell-based, mouse; conditions: acute striatal slices, NR2B siP (Figure S3C and D)
Outline: as §1

Ser1116 of NR2B [12] = assay: P-S1116 NR2B in CA1 after siP infusion and fear conditioning; assay type: in vivo; conditions: NR2B siP infusion (Figure S5A)
Outline: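 Test peptide or control peptide was infused into dorsal hippocampus before fear conditioning. Animals were killed 1 h after training, and CA1 lysates were prepared with protease and phosphatase inhibitors. P-S1116 and total NR2B were measured by quantitative immunoblot and reported as the P-S1116/total NR2B ratio. Data are mean ± SEM.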

NR2B [13] = assay: NR2B cell surface expression in siP-infused hippocampal area CA1; assay type: in vivo; conditions: rat CA1, NR2B siP vs scramble control; 4 pooled tissue punches
Outline: as §2

NR2B-Cdk5 interaction = assay: Pull-down of Cdk5 by recombinant GST-tagged NR2B in vitro; assay type: binding; conditions: n = 3
[14] = test system: NR2B component of NMDAR EPSC; assay: Ifenprodil-sensitive NR2B component of NMDAR EPSC in slices; assay type: cell-based; conditions: slices incubated with NR2B siP vs scramble control; n = 6–7
[15] = slices from Cdk5 cKO mice, NR2B siP 2 μM, 30 min, n = 3

## CN[C@H](CC(=O)O)C(=O)O [NMDA, N-methyl-D-aspartate]
[1]; acute hippocampal slices, NMDA 50 or 100 μM, 15 min, n = 4
  P-S1116 normalized to total NR2B: dose-dependently attenuated P-S1116
Total NR2B
  total NR2B levels: reduced total NR2B levels

## C[C@@H](CN1CCC(Cc2ccccc2)CC1)[C@@H](O)c1ccc(O)cc1 [Ro25–6981]
[2]; n = 3
  fEPSP slope, effect of NR2B siP in presence of Ro 25–6981: blocked
NR2B [3]
  contextual fear learning: impair contextual fear learning
  locomotor or anxiety-related behavior: but not locomotor or anxiety-related behavior

## CC(C(O)c1ccc(O)cc1)N1CCC(Cc2ccccc2)CC1 (stereo not shown) [ifenprodil]
NR2B [3]
  contextual fear learning: impair contextual fear learning
  locomotor or anxiety-related behavior: but not locomotor or anxiety-related behavior
[4]; controls (vehicle), n = 6–7
  reduction of NMDAR-EPSC by ifenprodil in control slices: 20%
[4]; slices treated with CP681301, n = 6–7
  reduction of NMDAR-EPSC by ifenprodil in CP681301-treated slices: 33%

## C=C1[C@@H](O)[C@@H]2O[C@]3(CC[C@H](/C=C/[C@@H](C)[C@@H]4CC(C)=C[C@@]5(O[C@H](C[C@@](C)(O)C(=O)O)CC[C@H]5O)O4)O3)CC[C@H]2O[C@@H]1[C@@H](O)C[C@H](C)[C@H]1O[C@@]2(CCCCO2)CC[C@H]1C [okadaic acid]
[1]; hippocampal slices, PP2A/PP1 inhibitor okadaic acid + NMDA (Figure S2C)
  ability of NMDA to reduce P-S1116 in presence of okadaic acid: attenuated

## RRPPRSPDHKRYFRDKE [NR2B siP]
[5]
  P-S1116 in striatal slices: time-dependently reduced P-S1116
rats
  nociception, pain threshold, or motor reflexes: neither NR2B siP, nor scrambled control affected nociception, pain threshold, or motor reflexes
[6]
  Cdk5-NR2B co-immunoprecipitation / interaction: disrupts NR2B-Cdk5 interaction; also recorded: effectively blocked subsequent co-immunoprecipitation of Cdk5 and NR2B
[7]
  in vitro phosphorylation of inhibitor-1: did not inhibit
mice; 3 month-old mice, acute infusion
  freezing levels in context test, acute compared with chronic infusion: comparable to the levels observed with chronic infusion
mice; 3 month-old mice, acute infusion 90 min prior to conditioning, n = 6–10
  freezing in the tone test: not freezing to tone; also recorded: did not reveal any significant changes
mice; 14 month-old mice, acute infusion 90 min prior to training, vs control peptide or non-infused cannulated controls (Figure S5B)
  contextual fear memory, increase, aged mice: 1.7 fold
GFP-NR2B
  cell surface GFP-NR2B levels, increase, siP: 1.5 fold
Sprague-Dawley rats; rats, 48 and 72 h after initial training (Figure S4D and E)
  contextual memory enhancement during extinction trials: contextual memory enhancement persisted
Sprague-Dawley rats; rats, chronic infusion, 27 h after conditioning
  tone-induced freezing: no effect
Sprague-Dawley rats; rats
  conditioned fear response at 96 h: extinguished by 96 h for both groups
Sprague-Dawley rats; rats, re-trained after extinction and expiration of pump (Figure S4F)
  contextual fear memory 24 h after re-training: increased
Sprague-Dawley rats; two-month-old rats, chronic infusion, n = 20
  contextual fear memory: improved contextual fear memory
[8]
  in vitro phosphorylation of Ser1116 NR2B by Cdk5: dose-dependently inhibits
[2]; n = 3
  fEPSP slope, effect of NR2B siP in presence of Ro 25–6981: did not show a significant effect
[2]; hippocampal slices, after washout of NR2B siP (Pen siP), vs control peptide
  fEPSP slope, steady state after washout, relative to control treated slices: 1.6 fold
[2]; [15]
  fEPSP slope in Cdk5 cKO, effect: almost absent in Cdk5 cKO mice
  fEPSP slope in Cdk5 cKO, increase: 1.2 fold
Ser1116 of NR2B [9]
  P-S1116 in infused region: reduces P-S1116
NMDAR/AMPAR EPSC
  NMDA/AMPA EPSC ratio, increase: 1.8 fold
NR2B or Cdk5
  levels of NR2B or Cdk5 expression: did not alter levels of NR2B or Cdk5 expression
NR2B [10]; NR2B siP 1 h, 100 μM
  NR2B cell surface levels, increase, siP: 3.3 fold
NR2B [10]; NR2B siP or Scramble 1 h, 100 μM, or CP681301 1 h, 50 μM
  NR2B cell surface levels: increased
[11]
  phosphorylation state of Thr75 DARPP-32: no effect
Ser1116 of NR2B [12]
  P-S1116 NR2B in CA1 one hour post-training: decreased P-S1116 NR2B in CA1 one hour post-training
NR2B [13]
  NR2B cell surface expression: increases NR2B cell surface expression
NR2B-Cdk5 interaction
  block of pull-down of Cdk5 by GST-tagged NR2B: most potently blocked the pull-down of Cdk5; also recorded: dose-dependently disrupts NR2B-Cdk5 binding in vitro
[14]
  ifenprodil-sensitive NR2B component of NMDAR EPSC, increase: 1.5 fold

## RRRSYFHKEDRPPRDK [scrambled, reference compound]
rats
  nociception, pain threshold, or motor reflexes: neither NR2B siP, nor scrambled control affected nociception, pain threshold, or motor reflexes
[6]
  Cdk5-NR2B co-immunoprecipitation / interaction: did not affect Cdk5-NR2B interactions
Sprague-Dawley rats; rats
  conditioned fear response at 96 h: extinguished by 96 h for both groups
[8]
  in vitro phosphorylation of Ser1116 NR2B by Cdk5: did not attenuate Ser1116 phosphorylation in vitro
[8]; listed as scramble
  in vitro phosphorylation of Ser1116 NR2B by Cdk5: no effect
